Assay results as given in ChEMBL document CHEMBL1131033, “Selective endothelin A receptor antagonists. 4. Discovery and structure-activity relationships of stilbene acid and alcohol derivatives” (J Med Chem, 1998).

target: T1, Endothelin-1 receptor (Rattus norvegicus, UniProt P26684); test: Concentration required to inhibit 50% Et-1 binding to endothelin A receptor in rat A-10 cells.; format: cell-based, A10; conditions: not given
T1 sequence (P26684 whole entry): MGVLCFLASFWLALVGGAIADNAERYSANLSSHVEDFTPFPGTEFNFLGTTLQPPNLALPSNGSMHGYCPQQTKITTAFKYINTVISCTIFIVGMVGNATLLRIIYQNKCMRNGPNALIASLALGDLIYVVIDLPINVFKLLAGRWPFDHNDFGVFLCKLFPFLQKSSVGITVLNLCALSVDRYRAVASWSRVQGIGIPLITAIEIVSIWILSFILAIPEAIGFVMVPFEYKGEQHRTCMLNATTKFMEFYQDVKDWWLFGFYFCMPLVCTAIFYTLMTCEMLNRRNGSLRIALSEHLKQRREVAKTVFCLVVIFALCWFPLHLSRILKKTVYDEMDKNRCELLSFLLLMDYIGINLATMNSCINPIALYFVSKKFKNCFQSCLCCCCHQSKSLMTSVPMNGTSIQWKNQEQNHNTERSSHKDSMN
Summary of the method: (§1)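 Rat aortic smooth muscle A10 cells grown to confluence in DMEM with 10% FBS, harvested, and frozen. Nonspecific binding defined with 500 nM unlabeled ET-1. Bound ligand separated by vacuum filtration and gamma-counted. IC50 from curve fitting, usually in duplicate.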

IC50	Compound
200 nM	N#Cc1ccc(OCc2ccsc2)cc1/C=C(/C(=O)O)c1ccc2c(c1)OCO2
500 nM	O=C(O)/C(=C/c1cc(OCc2ccsc2)ccc1[N+](=O)[O-])c1ccccc1
150 nM	N#Cc1ccc(OCc2cccnc2)cc1/C=C(/C(=O)O)c1ccccc1
700 nM	N#Cc1ccc(OCc2ccsc2)cc1/C=C(/CCC(=O)O)c1ccccc1
600 nM	O=C(O)/C(=C/c1cc(OCc2ccsc2)ccc1[N+](=O)[O-])c1ccccc1F
2100 nM	OC/C(=C/c1cc(OCc2ccsc2)ccc1Br)c1ccccc1
2000 nM	O=C(O)/C(=C/c1cc(OCc2ccsc2)ccc1[N+](=O)[O-])c1c(F)cccc1Cl
6000 nM	O=C(O)/C(=C/c1cccc(OCc2ccccc2)c1)c1ccccc1
1400 nM	O=[N+]([O-])c1ccc(OCc2ccsc2)cc1/C=C(/CO)c1ccccc1
400 nM	O=[N+]([O-])c1ccc(OCc2ccsc2)cc1/C=C(/CO)c1ccccc1Cl
600 nM	O=C(O)/C(=C/c1cc(OCc2ccccc2)ccc1[N+](=O)[O-])c1ccccc1
1300 nM	N#Cc1ccc(OCc2ccc3c(c2)OCO3)cc1/C=C(/C(=O)O)c1ccccc1
300 nM	Cc1ccccc1/C(=C\c1cc(OCc2ccsc2)ccc1C#N)CO
5300 nM	O=C(O)CC/C(=C/c1cccc(OCc2ccccc2)c1)c1ccccc1
800 nM	N#Cc1ccc(OCc2ccsc2)cc1/C=C(/CO)c1ccccc1
200 nM	N#Cc1ccc(OCc2ccsc2)cc1/C=C(/C(=O)O)c1ccccc1Cl
2000 nM	O=C(O)CCC(Oc1cccc(OCc2ccccc2)c1)c1ccccc1 (stereo not given)
1300 nM	O=C(O)/C(=C/c1cc(OCc2ccsc2)ccc1[N+](=O)[O-])c1ccccc1Cl
300 nM	Cc1ccccc1/C(=C\c1cc(OCc2ccsc2)ccc1C#N)C(=O)O
700 nM	O=C(O)/C(=C/c1cc(OCc2ccsc2)ccc1Br)c1ccccc1
1100 nM	COc1cccc(/C(=C\c2cc(OCc3ccsc3)ccc2C#N)C(=O)O)c1

target: T2, Endothelin-1 receptor (Rattus norvegicus) (UniProt P26684); test: Concentration required to inhibit 50% Et-1 binding to Endothelin A receptor in rat A-10 cells.; format: cell-based; design: concentration or dose not given beside the values; conditions: A10; concentration not given here; summary of the method: as §1
T2 sequence (whole entry): T1 sequence (P26684 whole entry)

inhibition	Compound
< 20%	Nc1ccc(OCc2ccsc2)cc1/C=C(/C(=O)O)c1ccccc1F
< 20%	COc1ccc(C#N)c(/C=C(/C(=O)O)c2ccccc2)c1
< 20%	COc1ccc(/C(=C\c2cc(OCc3ccsc3)ccc2C#N)C(=O)O)cc1
< 20%	COC/C(=C/c1cc(OCc2ccsc2)ccc1C#N)c1ccccc1C
